IC50, Selectivity Index and Activity data for 16 molecules are collected here from ChEMBL document CHEMBL3576764, “α-Ketoamino acid ester derivatives as promising MAO inhibitors” (Bioorg Med Chem Lett, 2014).

For series [1], the target named is T1, Amine oxidase [flavin-containing] A (Rattus norvegicus, UniProt P21396).
T1 sequence (P21396 whole entry): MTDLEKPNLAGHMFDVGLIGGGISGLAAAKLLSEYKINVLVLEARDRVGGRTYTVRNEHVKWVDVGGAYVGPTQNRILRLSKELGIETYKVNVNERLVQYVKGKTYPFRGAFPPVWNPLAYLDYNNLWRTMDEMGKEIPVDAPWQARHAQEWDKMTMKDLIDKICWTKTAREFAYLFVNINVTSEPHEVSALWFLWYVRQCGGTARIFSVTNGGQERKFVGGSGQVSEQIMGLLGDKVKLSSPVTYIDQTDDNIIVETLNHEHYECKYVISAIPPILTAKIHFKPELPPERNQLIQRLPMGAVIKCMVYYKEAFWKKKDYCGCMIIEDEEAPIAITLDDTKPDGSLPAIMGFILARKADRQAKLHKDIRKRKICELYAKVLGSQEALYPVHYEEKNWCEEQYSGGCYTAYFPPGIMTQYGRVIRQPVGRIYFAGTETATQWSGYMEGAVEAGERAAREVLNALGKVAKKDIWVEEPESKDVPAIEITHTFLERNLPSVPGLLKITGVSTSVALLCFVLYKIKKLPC
Put plainly: Inhibition of MAO-A in rat liver mitochondria using serotonin as substrate preincubated with enzyme for 60 mins prior to substrate addition.

The target in series [2] is T2, Amine oxidase [flavin-containing] B (Bos taurus, UniProt P56560).
T2 sequence (P56560 whole entry): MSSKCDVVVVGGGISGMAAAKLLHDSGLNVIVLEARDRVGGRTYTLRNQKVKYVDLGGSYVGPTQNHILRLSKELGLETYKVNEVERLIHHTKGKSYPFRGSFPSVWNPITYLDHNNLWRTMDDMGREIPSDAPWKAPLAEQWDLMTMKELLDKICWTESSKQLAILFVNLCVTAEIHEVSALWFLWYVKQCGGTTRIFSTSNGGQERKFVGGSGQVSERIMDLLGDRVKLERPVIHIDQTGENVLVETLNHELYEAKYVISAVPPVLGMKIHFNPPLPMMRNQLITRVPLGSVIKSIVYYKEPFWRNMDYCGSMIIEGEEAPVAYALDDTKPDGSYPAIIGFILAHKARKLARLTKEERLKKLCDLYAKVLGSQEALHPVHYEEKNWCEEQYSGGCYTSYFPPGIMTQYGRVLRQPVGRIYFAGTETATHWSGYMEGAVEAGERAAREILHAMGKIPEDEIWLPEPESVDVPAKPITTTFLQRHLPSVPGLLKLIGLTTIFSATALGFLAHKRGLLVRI
Put plainly: Inhibition of MAO-B in bovine brain mitochondria using benzylamine as substrate.

The nature of series [3]: Selectivity index, ratio of IC50 for MAO-B in bovine brain mitochondria to IC50 for MAO-A in rat liver mitochondria. In a few lines:
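Enzyme source was mitochondria: rat liver for MAO-A, and bovine brain for MAO-B. Compounds were preincubated 60 min with enzyme before substrate was added: serotonin for MAO-A, benzylamine for MAO-B. Clorgyline served as the irreversible, time-dependent reference. Values are reported as IC50, and the selectivity index was derived from the MAO-A and MAO-B IC50s.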

In series [4] the test system is Mus musculus. Put plainly: Toxicity in mouse assessed as mortality up to 250 mg/kg, po. In kind it is organism-based. As to conditions: in vivo. In short, it runs like this: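 Acute oral toxicity study in male mice, with oral dosing up to 250 mg/kg and mortality recorded.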
Series [5] deals with Mus musculus. The series is described as follows: Toxicity in mouse up to dosed through parenteral route. As to conditions: in vivo.

Usually IC50 stands for the concentration that gives 50% inhibition. Higher therefore signals a need for much substance. Consider `COC(=O)CCNC(=O)C(=O)c1ccccc1NC(C)=O`, for which the concentration for half-maximal inhibition (IC50) in series [1] is 0.033 µM; in series [2], 990 µM. For the same molecule, the Selectivity Index in series [3] was found to be 30000. The Activity result in the series with Mus musculus [4] and with Mus musculus [5] was “Non-toxic” in each case.

For the molecule `COC(=O)CCCNC(=O)C(=O)c1ccccc1NC(C)=O`, the results for the IC50 in series [1] and in series [2] were 0.062 µM and 950 µM, respectively. For the same molecule, in series [3], the Selectivity Index was 15300.

On to `COC(=O)CCCNC(=O)c1ccc(NC(=O)C(=O)c2ccccc2NC(C)=O)cc1`, for which the IC50 in series [1] is 0.049 µM; in series [2], 590 µM. The Selectivity Index in series [3] is 12000.

On to `COC(=O)[C@@H](NC(=O)c1ccc(NC(=O)C(=O)c2ccccc2NC(C)=O)cc1)C(C)C`, for which the IC50 in series [1] was determined as 0.0028 µM; in series [2] it was 430 µM. The Selectivity Index in series [3] is 154000. Further, the Activity result with Mus musculus [4] and in the series with Mus musculus [5] was “Non-toxic” each time.

In the case of `COC(=O)C[C@H](NC(=O)c1ccc(NC(=O)C(=O)c2ccccc2NC(C)=O)cc1)C(=O)OC`, the IC50 worked out at 0.06 µM in series [1] and 790 µM in series [2]. For the same molecule, the Selectivity Index in series [3] came to 13200.

With `COC(=O)CCNC(=O)c1ccc(NC(=O)C(=O)c2ccccc2NC(C)=O)cc1`, the IC50 in series [1] is 0.018 µM; in series [2], 530 µM. Besides, the Selectivity Index in series [3] worked out at 29400. In addition, the Activity result in the series on Mus musculus [4] and in the series with Mus musculus [5] was “Non-toxic” throughout.

Turning to `COC(=O)[C@H](Cc1ccccc1)NC(=O)c1ccc(NC(=O)C(=O)c2ccccc2NC(C)=O)cc1`, the IC50 in series [1] is 0.036 µM; in series [2] it was 280 µM. Also, the Selectivity Index in series [3] turned out to be 7770.

`COC(=O)CCCCCNC(=O)c1ccc(NC(=O)C(=O)c2ccccc2NC(C)=O)cc1`: the IC50 in series [1] worked out at 0.093 µM; in series [2], 780 µM. For the same molecule, the Selectivity Index in series [3] was 8380.

Turning to `COC(=O)C(C)(C)NC(=O)c1ccc(NC(=O)C(=O)c2ccccc2NC(C)=O)cc1`, the half-inhibitory concentration (IC50) in series [1] is 0.043 µM; in series [2] it was 360 µM. The Selectivity Index in series [3] was found to be 8370.

For the molecule `COC(=O)[C@H](C)NC(=O)c1ccc(NC(=O)C(=O)c2ccccc2NC(C)=O)cc1`, the IC50 in series [1] was 0.036 µM; in series [2], 730 µM. For the same molecule, the Selectivity Index in series [3] is 20300. Moreover, the Activity entry in the series on Mus musculus [4] and in the series on Mus musculus [5] was “Non-toxic” in each case.

On to `COC(=O)C1(NC(=O)c2ccc(NC(=O)C(=O)c3ccccc3NC(C)=O)cc2)CCCC1`, for which the IC50 is 0.048 µM in series [1] and 380 µM in series [2]. Besides, the Selectivity Index in series [3] turned out to be 7910.

`CC(=O)N1C(=O)C(=O)c2ccccc21`: the results for the IC50 in series [1] and in series [2] were 0.056 µM and 380 µM, respectively. The Selectivity Index in series [3] came to 6780.

Take `COC(=O)[C@H](CC(C)C)NC(=O)C(=O)c1ccccc1NC(C)=O`: the values for the IC50 in series [1] and in series [2] were 0.072 µM and 480 µM, respectively. In addition, the Selectivity Index in series [3] is 6660.

With `COC(=O)C[C@H](NC(=O)C(=O)c1ccccc1NC(C)=O)C(=O)OC`, the 50% inhibitory concentration (IC50) was found to be 0.058 µM in series [1] and 460 µM in series [2]. For the same molecule, the Selectivity Index in series [3] was 7930.

For the molecule `COC(=O)CCCCCNC(=O)C(=O)c1ccccc1NC(C)=O`, the IC50 in series [1] was 0.068 µM; in series [2], 590 µM. Also, the Selectivity Index in series [3] came out at 8670.

As for `CCOC(=O)c1ccc(NC(=O)C(=O)c2ccccc2NC(C)=O)cc1`, the values for the half-maximal inhibitory concentration (IC50) in series [1] and in series [2] were 0.083 µM and 990 µM, respectively. The Selectivity Index in series [3] is 11900.
